This experiment relates to human washed platelets, cAMP competitive ELISA, 5 min. As to the kind of experiment: platelet cAMP elevation by single compound, confirmation, counter-screen for platelet activation inhibitor project, cell-based, competitive ELISA, PGE1 reference (AID 2646). The conditions noted are these: at 10 µM; hits give high values. Put shortly:
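Test system: washed human donor platelets; benchmarks: PGE1 1 µM high, DMSO 0.3% neutral; signal: competitive cAMP ELISA of platelet lysates, optical density; doses: 10 µM compound, single concentration; medium: lysis in 0.1 M HCl with 0.5% Triton X-100; timing: 5 min platelet exposure to compound or control; replication: duplicate samples per compound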

We go through 1 compound from PubChem BioAssay AID2646 (Broad Institute, 2010).

Activity calls are given as the source filed them.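 The calls were made as follows: active = mean cAMP rise at 10 µM above half of the positive control's rise; inactive = the rest.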

As to `CCCC(=O)Nc1cccc(NC(=O)c2ccccc2Br)c1`, the cAMP elevation, % of PGE1 was 43.9% (inactive).
